# Results: the EternaBench riboswitch data
# Tested on: MS2 coat protein
# Assay: apparent Kd, MS2 coat protein; higher = weaker binding; RNA-MaP array; FMN 200 µM where present
# Procedure, shortened: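 Stalled E. coli RNA polymerase produced the designs on Illumina sequencing-chip clusters. SNAP-549-labelled MS2 coat protein was added from 0.7 or 1.5 nM, doubling to 3 µM, without and then with constant ligand, in 100 mM Tris-HCl pH 7.5, 80 mM KCl, 4 mM MgCl2, BSA, DTT, yeast tRNA and Tween-20. The apparent Kd is the median of filtered per-cluster fits of green signal normalised to red-channel RNA signal and control-cluster median Fmax.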
# [1] = designed as: OFF switch for flavin mononucleotide, no ligand
# [2] = ligand present: flavin mononucleotide, designed as: OFF switch for flavin mononucleotide
# [3] = designed as: ON switch for flavin mononucleotide, no ligand
# [4] = ligand present: flavin mononucleotide, designed as: ON switch for flavin mononucleotide
sequence,measurement,setting,value
GCAAAUUAGUGAGGAUAUACAUAAUUUAUUUCUGUAGAAGGCACAAACCUCAAGACAUGAGGAUCACCCAUGUGGUAUUUAAGC,apparent Kd,[1],155 nM
same,apparent Kd,[2],415 nM
UUGAGGUGCAAGAAGGGUCACAUGAGGAUCACCCAUGUCAUGUGAAGUCUCGAGAUUUUAUGUGGAUAGGAUAUUGCACCGAAC,apparent Kd,[3],203 nM
same,apparent Kd,[4],113 nM
GGCUAGUCAGGAUAUACGAACAUGUCGCCAGAUGUCAAGGUACAUGAGGAUCACCCAUGUAGAAGGGACUAGCC,apparent Kd,[1],42.7 nM
same,apparent Kd,[2],168 nM
AUGAGUAAAGCAGGAUAUCUAUUGUCUCUGUAACAUGAGGAUCACCCAUGUAGAGAAGGGCUUAGUCAUACUCUUCGGAGUUGA,apparent Kd,[1],7.27 nM
same,apparent Kd,[2],9.55 nM
AAGGUACGAGGAUAUACAUAGAUACAGACACAUGUGCAUGUACAUGAGGAUCACCCAUGUAGAAGGCGUAUAUA,apparent Kd,[1],30.2 nM
same,apparent Kd,[2],110 nM
CCGGAUAUGCAGGAUAUCGUAACGGAAACGUUACGAGAAGGGUAUACAUGAGGAUCACCCAUGUGUCCUACCGG,apparent Kd,[1],28.1 nM
same,apparent Kd,[2],32.3 nM
UCAAGAAGGCAGAAGGGUCCUCACAUGAGGAUCACCCAUGUAGAUAUGGAUAGGAUAUGUCUAGAGAAGUGUUGCUCUAAGGGU,apparent Kd,[3],1050 nM
same,apparent Kd,[4],159 nM
GUCGUGUGAGGAUAUCUGAUGUCUAACUUCGGUUAGACAUCAGAGAAGGCACAUGAGGAUCACCCAUGUCCGAC,apparent Kd,[1],195 nM
same,apparent Kd,[2],298 nM
GGGUACAUCGGAGGAUAUCAUGUAAAUACAUGAGGAUCACCCAUGUCGAUGGAGACAUCGGAGAUUUAGAAGGCCGAUGUACCG,apparent Kd,[3],158 nM
same,apparent Kd,[4],201 nM
AGGUUGUGAGGAUAUUAGUUUUAUGAUUGGAGGAGUUUGGCUGAGAAGGCACAUGAGGAUCACCCAUGUAGAUC,apparent Kd,[1],61.9 nM
same,apparent Kd,[2],124 nM
UGAUAGGACAGAGGAUAUACGUAUAAUUACCUCUACAUGAGGAUCACCCAUGUAGAAGGCUGUCCUAUCUAAGUCGGAAACGAC,apparent Kd,[1],5.99 nM
same,apparent Kd,[2],6.88 nM
UCUGCUCGAGGAUAUACAUGAGGAUCACCCAUGUAACCCAGAAGCAUGGCCUCAGGAUGUAGAAGGCGACGCUA,apparent Kd,[1],17.3 nM
same,apparent Kd,[2],37.5 nM
GUGUACGUAGGAUAUACAUGAGGAUCACCCAUGUGAAUAAGAUAGAAUAAGAUAAAGUGUAGAAGGACGAGUGU,apparent Kd,[1],37.3 nM
same,apparent Kd,[2],30.5 nM
AGCAUGUGAGGAUAUGCGGACUCCAGUAAAUCUGAAGUCCAGUAGAAGGCACAUGAGGAUCACCCAUGUGAUAA,apparent Kd,[1],92.9 nM
same,apparent Kd,[2],112 nM
CCUCCCUGAGGAUAUCCACCCUCAUACAUGAGGAUCACCCAUGUUCAACCCUGGGUACCCGGAGAAGGCAGAUUUC,apparent Kd,[1],116 nM
same,apparent Kd,[2],175 nM
CAGCGCUGUCGAGAGGAUAUGCGGUGAUGGACAUGAGGAUCACCCAUGUUAGCGGUAGCAUUACGGUAGAAGGCUCUACAGCUGC,apparent Kd,[3],31 nM
same,apparent Kd,[4],13.2 nM
CGGUACUAGGGAGGAUAUGGGAAGAUACAUGAGGAUCACCCAUGUUUAAGAAUGCCGAGAGGCAACUAGAAGGCCCUAGUACCU,apparent Kd,[3],353 nM
same,apparent Kd,[4],20.7 nM
AAAUAAGUUGCAGGAUAUUAUUUUUAAUAAAUAUAAGAAGGGCAACAAACCUCACAUGAGGAUCACCCAUGUACCCAUGCAUCU,apparent Kd,[1],97.8 nM
same,apparent Kd,[2],38.4 nM
UACAGACAUGAGGAUCACCCAUGUAAGGAUAUCGGUACCGAUGGCAUAAUCUGCUCGGCGAGAAGGUACAGUGU,apparent Kd,[1],22.6 nM
same,apparent Kd,[2],24.9 nM
UUAAAUCAUGUAGGAUAUGCAUGGCGAAGCUACGCAGAAGGACAUGAGGAUCACCCAUGUUCUGGCUACCGAGUUCGGUGGCAA,apparent Kd,[1],20.7 nM
same,apparent Kd,[2],83.2 nM
AUAUAGUCAGGAUAUCGAAGUGAGUGUUGGUUUGUAAGGUACGAGAAGGGACAUGAGGAUCACCCAUGUAGGAA,apparent Kd,[1],40.3 nM
same,apparent Kd,[2],38.8 nM
CUGCUCCGUGUAGGAUAUGCAUACUCCCACUAUGCAGAAGGACAUGAGGAUCACCCAUGUAUGUUAUUAUCACGUGUAGCGUAC,apparent Kd,[1],28.7 nM
same,apparent Kd,[2],72.9 nM
AUCAGCUCGUAAGGAUAUACGUCACUGCGUCAGCAGUGUGGUAAGAUCACAUGAGGAUCACCCAUGUAGAAGGGACGAGCUGAU,apparent Kd,[1],15.6 nM
same,apparent Kd,[2],142 nM
GUAGCAUACCGAGGAUAUUCUGGGCAUAAAUAAACAUGAGGAUCACCCAUGUGGCGAAAGCCUAGGGAGAAGGCGGAAUGCUAC,apparent Kd,[3],14.8 nM
same,apparent Kd,[4],13.6 nM
AGUGUCAUCGAGAAGGCCUUAACAUGAGGAUCACCCAUGUUAUAACAUGGGAGGAUAUCGAUGAUACAGCUACGUUUCGUAGCA,apparent Kd,[3],286 nM
same,apparent Kd,[4],18.2 nM
CAGGUAGACUGAGGAUAUACAAGACUUAGUCUAUCUAGGUCAUUAACCACAUGAGGAUCACCCAUGUAGAAGGCAGUCUGCCUG,apparent Kd,[1],17.7 nM
same,apparent Kd,[2],23.9 nM
CGCUCAAUUACUUUGAAUAGAAUCAGAAGGCGUAACAUGAGGAUCACCCAUGUAUUGACGUGUAACGAGGAUAUGAAUUGAGCG,apparent Kd,[1],4.7 nM
same,apparent Kd,[2],4.57 nM
GUAGCAUUCUGAGGAUAUCCAUACCGGAAACGGACAUGAGGAUCACCCAUGUGGCGAAAGCCUUGGGAGAAGGCAGUAUGCUAC,apparent Kd,[3],4.87 nM
same,apparent Kd,[4],4.34 nM
CCAGCUCGUGUUAGGAUAUCCAAGCUGCGGCUGGUGGAGAAGGGACAUGAGGAUCACCCAUGUAAUAAAGAAAA,apparent Kd,[1],26.4 nM
same,apparent Kd,[2],31.9 nM
UGCGUACAAGCGGACAUGAGGAUCACCCAUGUAUUGUUAUGCGAGGAUAUCGGGAAGCAGGAUUCCGAGAAGGUGCGGUGAGCC,apparent Kd,[3],19.2 nM
same,apparent Kd,[4],17.7 nM
AUGCUAUACGAAGGAUAUGGUUACAUGAGGAUCACCCAUGUAUUUUUUGUGAUCUUGUUUAAGUUCCAGAAGGUCGUAUAGCUA,apparent Kd,[1],486 nM
same,apparent Kd,[2],617 nM
UUAAAUCAUGUAGGAUAUGCAUGGCGAAGCUACGCAGAAGGACAUGAGGAUCACCCAUGUUAUAGCUACUGAGUUCAGUGGCAA,apparent Kd,[1],107 nM
same,apparent Kd,[2],231 nM
UGGUACAUGGGAGGAUAUGGGUUGAUAACAUGAGGAUCACCCAUGUUAAAUAUCGCGAGAGCGAACUAGAAGGCCCAUGUACCU,apparent Kd,[3],715 nM
same,apparent Kd,[4],45.1 nM
GUCAGCUCGUGAGGAUAUACAUGUGCUGGAUACAGCAUUAUAUUUUUCACAUGAGGAUCACCCAUGUAGAAGGCACGAGCUGAU,apparent Kd,[1],16.6 nM
same,apparent Kd,[2],29.9 nM
AAGUAUAGAGGAUAUAGUGAGUACUACAUGAGGAUCACCCAUGUUCUUCAAAACGUAUUUCUAGAAGGCUGUUAAA,apparent Kd,[1],45.3 nM
same,apparent Kd,[2],86.7 nM
GAGGUAUUCGUAGGAUAUCCGUCGCCACCGUGUGGAGAAGGACGAACAUGAGGAUCACCCAUGUAUCAUGGUGUGGACGCUUUC,apparent Kd,[1],71.5 nM
same,apparent Kd,[2],82.8 nM
UAUUAAUACGAAGGAUAUGGUUACAUGAGGAUCACCCAUGUAUGUAUAUUGAUCUAGAUAUUUAACCAGAAGGUCGGGAGUAAA,apparent Kd,[1],39 nM
same,apparent Kd,[2],38.2 nM
UUGGAUGUCGUAGGAUAUGUAGGAUAUUCCUACAUGAGGAUCACCCAUGUUGACAUGGAAGAAGGACAGAAGGACGAUGUCCAU,apparent Kd,[3],209 nM
same,apparent Kd,[4],5.03 nM
UGGAUGUAGGAGAAGGAGGACUUCAUGAGGAUCACCCAUGUGUUAGGACUUAGGAUAUUUGACAACAUGAGGAUCACCCAUGUG,apparent Kd,[3],60 nM
same,apparent Kd,[4],52.7 nM
UUUUAACAUGAGGAUCACCCAUGUGAGGAUAUCGAAAUUUAUAUUAAUAUUAUUAAAUCGAGAAGGCACAUUUU,apparent Kd,[1],102 nM
same,apparent Kd,[2],97.4 nM
UGAUCACAUGAGGAUCACCCAUGUCAGGAUAUCGUCACUGGAGCUUCGGCUCCAGUGACGAGAAGGGAUAUAAU,apparent Kd,[1],91.5 nM
same,apparent Kd,[2],197 nM
AGCAUGUUUACAUGAGGAUCACCCAUGUUUUUUUAGGAUAUCAGAAGGUACAAUUUGUGUUAGAGUAAGGAUAUGAUAUAUGCG,apparent Kd,[3],12.6 nM
same,apparent Kd,[4],8.88 nM
CUUUCCAGGUAGAAGGGAUUACUACAUGAGGAUCACCCAUGUCGAUUGAUCAGGAUAUGCCUGUCACGACGCGUGAUGCUAGAG,apparent Kd,[3],322 nM
same,apparent Kd,[4],66.3 nM
AUAAAGUGAGGAUAUACAUGAGGAUCACCCAUGUGAAAGUCUAAAAAAAUGACAAAAAGUAGAAGGCACAAAUA,apparent Kd,[1],23.8 nM
same,apparent Kd,[2],24.3 nM
CGACAUUACACAGGAUAUCCUCGACUUUGUCGAGGAGAAGGGUGUAAACAUGAGGAUCACCCAUGUAUAAUGUCGAAAUAUAAU,apparent Kd,[3],221 nM
same,apparent Kd,[4],28.9 nM
GCAGCACUGUAGAACAUGAGGAUCACCCAUGUCGAUUGUUAUGAGGAUAUGCAUCGUAUGAAGAUGCAGAAGGCAUUGUGCUGC,apparent Kd,[3],5.59 nM
same,apparent Kd,[4],5.16 nM
ACAAAUGGAGGAUAUACAUGAGGAUCACCCAUGUAUAUCCUACAUAUGUGAUCUUUAUGUAGAAGGCCAUUUGA,apparent Kd,[1],12.2 nM
same,apparent Kd,[2],11.5 nM
UGCGGUAGAGGAUAUACGUAGAUACAGAUUCAUGUAGAACUACAUGAGGAUCACCCAUGUAGAAGGCUAUCGCU,apparent Kd,[1],39.2 nM
same,apparent Kd,[2],482 nM
